Measured values taken from ChEMBL document CHEMBL1811814, “Synthesis and evaluation of indole, pyrazole, chromone and pyrimidine based conjugates for tumor growth inhibitory activities--development of highly efficacious cytotoxic agents” (Eur J Med Chem, 2010).

Experiments:
Format in all cases: functional
Design in all cases: scale not given: the % may be the effect or the level left
[1] = test system: ACHN; test: Growth inhibition of human ACHN cells assessed tumor cell growth at 10^-5 M
In short: (§1)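 NCI 60-human-tumor-cell-line panel screen. Each compound was tested at a single concentration of 10^-5 M, and percent growth of tumor cells was recorded for each cell line. Growth inhibition was expressed from these percent-growth values.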

[2] = test system: NCI-H322M; test: Growth inhibition of human NCI-H322M cells assessed tumor cell growth at 10^-5 M; in short: as §1
[3] = test system: SK-MEL-2; test: Growth inhibition of human SK-MEL-2 cells assessed tumor cell growth at 10^-5 M; in short: as §1
[4] = test system: OVCAR-8; test: Growth inhibition of human OVCAR8 cells assessed tumor cell growth at 10^-5 M; in short: as §1
[5] = test system: SF-268; test: Growth inhibition of human SF268 cells assessed tumor cell growth at 10^-5 M; in short: as §1
[6] = test system: LOX IMVI; test: Growth inhibition of human LOXIMVI cells assessed tumor cell growth at 10^-5 M; in short: as §1
[7] = test system: U-251; test: Growth inhibition of human U251 cells assessed tumor cell growth at 10^-5 M
In short: (§2)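 Single-dose screen at 10^-5 M across the 60 human tumor cell line panel, run to NCI standards. The value is the percent growth of each cell line in the presence of compound. Compounds active at this dose moved on to five-concentration testing (10^-4 to 10^-8 M).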

[8] = test system: OVCAR-4; test: Growth inhibition of human OVCAR4 cells assessed tumor cell growth at 10^-5 M; in short: as §1
[9] = test system: UO-31; test: Growth inhibition of human UO31 cells assessed tumor cell growth at 10^-5 M; in short: as §2
[10] = test system: A498; test: Growth inhibition of human A498 cells assessed tumor cell growth at 10^-5 M; in short: as §1
[11] = test system: SF-539; test: Growth inhibition of human SF539 cells assessed tumor cell growth at 10^-5 M; in short: as §1
[12] = test system: A549; test: Growth inhibition of human A549 cells assessed tumor cell growth at 10^-5 M; in short: as §1
[13] = test system: TK-10; test: Growth inhibition of human TK10 cells assessed tumor cell growth at 10^-5 M; in short: as §2
[14] = test system: SK-MEL-5; test: Growth inhibition of human SK-MEL-5 cells assessed tumor cell growth at 10^-5 M; in short: as §1
[15] = test system: SNB-75; test: Growth inhibition of human SNB75 cells assessed tumor cell growth at 10^-5 M; in short: as §2
[16] = test system: SK-MEL-28; test: Growth inhibition of human SK-MEL-28 cells assessed tumor cell growth at 10^-5 M; in short: as §1
[17] = test system: OVCAR-3; test: Growth inhibition of human OVCAR3 cells assessed tumor cell growth at 10^-5 M; in short: as §1
[18] = test system: IGROV-1; test: Growth inhibition of human IGROV1 cells assessed tumor cell growth at 10^-5 M; in short: as §1
[19] = test system: NCI-H226; test: Growth inhibition of human NCI-H226 cells assessed tumor cell growth at 10^-5 M; in short: as §1
[20] = test system: K562; test: Growth inhibition of human K562 cells assessed tumor cell growth at 10^-5 M; in short: as §1
[21] = test system: SN12C; test: Growth inhibition of human SN12C cells assessed tumor cell growth at 10^-5 M; in short: as §1
[22] = test system: 786-0; test: Growth inhibition of human 786-0 cells assessed tumor cell growth at 10^-5 M; in short: as §1
[23] = Growth inhibition of human […] cells assessed tumor cell growth at 10^-5 M; in short: as §1
[24] = test system: HOP-62; test: Growth inhibition of human HOP62 cells assessed tumor cell growth at 10^-5 M; in short: as §1
[25] = test system: SR; test: Growth inhibition of human SR cells assessed tumor cell growth at 10^-5 M; in short: as §2
[26] = test system: MOLT-4; test: Growth inhibition of human MOLT4 cells assessed tumor cell growth at 10^-5 M; in short: as §1
[27] = test system: HL-60(TB); test: Growth inhibition of human HL-60(TB) cells assessed tumor cell growth at 10^-5 M
In short: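 HL-60(TB), part of the 60-line panel, tested at a single concentration of 10^-5 M. The read-out is percent tumor cell growth relative to untreated growth.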

[28] = test system: UACC-62; test: Growth inhibition of human UACC62 cells assessed tumor cell growth at 10^-5 M; in short: as §2
[29] = test system: HCT-15; test: Growth inhibition of human HCT15 cells assessed tumor cell growth at 10^-5 M; in short: as §1
[30] = test system: OVCAR-5; test: Growth inhibition of human OVCAR5 cells assessed tumor cell growth at 10^-5 M; in short: as §1
[31] = test system: BT-549; test: Growth inhibition of human BT549 cells assessed tumor cell growth at 10^-5 M; in short: as §1
[32] = test system: EKVX; test: Growth inhibition of human EKVX cells assessed tumor cell growth at 10^-5 M; in short: as §1
[33] = test system: M14; test: Growth inhibition of human M14 cells assessed tumor cell growth at 10^-5 M; in short: as §1
[34] = test system: CCRF-CEM; test: Growth inhibition of human CCRF-CEM cells assessed tumor cell growth at 10^-5 M; in short: as §1
[35] = test system: HCC 2998; test: Growth inhibition of human HCC2998 cells assessed tumor cell growth at 10^-5 M; in short: as §1
[36] = test system: SW-620; test: Growth inhibition of human SW620 cells assessed tumor cell growth at 10^-5 M; in short: as §2
[37] = test system: UACC-257; test: Growth inhibition of human UACC257 cells assessed tumor cell growth at 10^-5 M; in short: as §2
[38] = test system: MDA-MB-435; test: Growth inhibition of human MDA-MB-435 cells assessed tumor cell growth at 10^-5 M; in short: as §1
[39] = test system: MCF7; test: Growth inhibition of human MCF7 cells assessed tumor cell growth at 10^-5 M; in short: as §1
[40] = test system: HT-29; test: Growth inhibition of human HT-29 cells assessed tumor cell growth at 10^-5 M; in short: as §1
[41] = test system: NCI/ADR-RES; test: Growth inhibition of human NCI/ADR-RES cells assessed tumor cell growth at 10^-5 M; in short: as §1
[42] = test system: SF-295; test: Growth inhibition of human SF295 cells assessed tumor cell growth at 10^-5 M; in short: as §1
[43] = test system: NCI-H23; test: Growth inhibition of human NCI-H23 cells assessed tumor cell growth at 10^-5 M; in short: as §1
[44] = test system: NCI-H460; test: Growth inhibition of human NCI-H460 cells assessed tumor cell growth at 10^-5 M; in short: as §1
[45] = test system: RXF 393; test: Growth inhibition of human RXF393 cells assessed tumor cell growth at 10^-5 M; in short: as §1
[46] = test system: HOP-92; test: Growth inhibition of human HOP92 cells assessed tumor cell growth at 10^-5 M; in short: as §1
[47] = test system: DU-145; test: Growth inhibition of human DU145 cells assessed tumor cell growth at 10^-5 M; in short: as §1
[48] = test system: NCI-H522; test: Growth inhibition of human NCI-H522 cells assessed tumor cell growth at 10^-5 M; in short: as §1
[49] = test system: CAKI-1; test: Growth inhibition of human Caki1 cells assessed tumor cell growth at 10^-5 M; in short: as §1
[50] = test system: COLO 205; test: Growth inhibition of human COLO205 cells assessed tumor cell growth at 10^-5 M; in short: as §1
[51] = Growth inhibition of human Hs 578T cells assessed tumor cell growth at 10^-5 M; in short: as §1
[52] = test system: Malme-3M; test: Growth inhibition of human MALME-3M cells assessed tumor cell growth at 10^-5 M; in short: as §1
[53] = test system: PC-3; test: Growth inhibition of human PC3 cells assessed tumor cell growth at 10^-5 M; in short: as §1
[54] = test system: HCT-116; test: Growth inhibition of human HCT116 cells assessed tumor cell growth at 10^-5 M; in short: as §1
[55] = test system: T47D; test: Growth inhibition of human T47D cells assessed tumor cell growth at 10^-5 M; in short: as §2
[56] = test system: SK-OV-3; test: Growth inhibition of human SKOV3 cells assessed tumor cell growth at 10^-5 M; in short: as §1
[57] = test system: MDA-MB-468; test: Growth inhibition of human MDA-MB-468 cells assessed tumor cell growth at 10^-5 M; in short: as §1
[58] = test system: MDA-MB-231; test: Growth inhibition of human MDA-MB-231 cells assessed tumor cell growth at 10^-5 M; in short: as §1
[59] = test system: KM12; test: Growth inhibition of human KM12 cells assessed tumor cell growth at 10^-5 M; in short: as §1
[60] = test system: SNB-19; test: Growth inhibition of human SNB19 cells assessed tumor cell growth at 10^-5 M; in short: as §2

O=C1/C(=C\c2cn(C(=O)c3ccccc3)c3ccccc23)c2ccccc2N1c1c(Cl)cccc1Cl
Activity [1]: 97.6% | Activity [2]: 111.9% | Activity [3]: 102.9% | Activity [4]: 113.1% | Activity [5]: 99.9% | Activity [6]: 97.6% | Activity [7]: 88.4% | Activity [8]: 99.5% | Activity [9]: 76.9% | Activity [10]: 102.8% | Activity [11]: 104% | Activity [12]: 110% | Activity [13]: 118.8% | Activity [14]: 107.1% | Activity [15]: 82.2% | Activity [16]: 113.4% | Activity [17]: 116.1% | Activity [18]: 99.2% | Activity [19]: 94.8% | Activity [20]: 114.6% | Activity [21]: 89.5% | Activity [22]: 90.7% | Activity [23]: 100.6% | Activity [24]: 94.2% | Activity [25]: 99.5% | Activity [26]: 89.6% | Activity [27]: 102.5% | Activity [28]: 95.4% | Activity [29]: 66.3% | Activity [30]: 94.2% | Activity [31]: 106.5% | Activity [32]: 97.7% | Activity [33]: 104.2% | Activity [34]: 111.2% | Activity [35]: 101.6% | Activity [36]: 104.6% | Activity [37]: 123.3% | Activity [38]: 115.5% | Activity [39]: 95.7% | Activity [40]: 103.4% | Activity [41]: 99.7% | Activity [42]: 126.6% | Activity [43]: 97.2% | Activity [44]: 111.1% | Activity [45]: 150.7% | Activity [46]: 79.8% | Activity [47]: 119.5% | Activity [48]: 90.9% | Activity [49]: 86.4% | Activity [50]: 122.5% | Activity [51]: 107.3% | Activity [52]: 106% | Activity [53]: 71.8% | Activity [54]: 94% | Activity [55]: 92.4% | Activity [56]: 111.6% | Activity [57]: 97.7% | Activity [58]: 103.3% | Activity [59]: 111.3%

CC1=NN(c2cccc(Cl)c2)C(=O)/C1=C\c1cn(C(=O)c2ccc(Cl)cc2)c2ccccc12
Activity [1]: 88.25% | Activity [2]: 109.45% | Activity [3]: 105.09% | Activity [4]: 98.63% | Activity [5]: 98.24% | Activity [6]: 90.49% | Activity [7]: 94.02% | Activity [8]: 99.58% | Activity [9]: 76.43% | Activity [10]: 123.09% | Activity [11]: 97.75% | Activity [12]: 96.27% | Activity [13]: 167.41% | Activity [14]: 90.74% | Activity [15]: 80.97% | Activity [16]: 112.94% | Activity [17]: 97.57% | Activity [60]: 99.84% | Activity [18]: 75.7% | Activity [19]: 86.8% | Activity [20]: 107.93% | Activity [21]: 92.22% | Activity [22]: 104.1% | Activity [23]: 97.03% | Activity [24]: 94.61% | Activity [25]: 96.12% | Activity [26]: 99.47% | Activity [27]: 117.42% | Activity [28]: 90.62% | Activity [29]: 91.41% | Activity [30]: 97.61% | Activity [31]: 95.84% | Activity [32]: 79.35% | Activity [33]: 96.55% | Activity [34]: 118.43% | Activity [35]: 108.88% | Activity [36]: 99.26% | Activity [37]: 105.58% | Activity [38]: 120.68% | Activity [39]: 87.82% | Activity [40]: 101.17% | Activity [41]: 107.61% | Activity [42]: 102.34% | Activity [43]: 91.24% | Activity [44]: 109.18% | Activity [45]: 94.47% | Activity [46]: 99.69% | Activity [47]: 104.66% | Activity [48]: 100.77% | Activity [49]: 92.37% | Activity [50]: 113.51% | Activity [51]: 92.29% | Activity [52]: 101.23% | Activity [53]: 95.29% | Activity [54]: 100.16% | Activity [55]: 79.84% | Activity [56]: 91.35% | Activity [57]: 103.55% | Activity [58]: 87.79% | Activity [59]: 93.09%
